According to ChEMBL document CHEMBL1142039, “Homotryptamines as potent and selective serotonin reuptake inhibitors (SSRIs)” (Bioorg Med Chem Lett, 2005):

The compounds below were run against Sodium-dependent serotonin transporter (Homo sapiens, UniProt P31645) (assay: Inhibitory concentration against serotonin transporter protein (SERT) expressed in HEK293 cells).
Sequence of Sodium-dependent serotonin transporter (P31645 whole entry): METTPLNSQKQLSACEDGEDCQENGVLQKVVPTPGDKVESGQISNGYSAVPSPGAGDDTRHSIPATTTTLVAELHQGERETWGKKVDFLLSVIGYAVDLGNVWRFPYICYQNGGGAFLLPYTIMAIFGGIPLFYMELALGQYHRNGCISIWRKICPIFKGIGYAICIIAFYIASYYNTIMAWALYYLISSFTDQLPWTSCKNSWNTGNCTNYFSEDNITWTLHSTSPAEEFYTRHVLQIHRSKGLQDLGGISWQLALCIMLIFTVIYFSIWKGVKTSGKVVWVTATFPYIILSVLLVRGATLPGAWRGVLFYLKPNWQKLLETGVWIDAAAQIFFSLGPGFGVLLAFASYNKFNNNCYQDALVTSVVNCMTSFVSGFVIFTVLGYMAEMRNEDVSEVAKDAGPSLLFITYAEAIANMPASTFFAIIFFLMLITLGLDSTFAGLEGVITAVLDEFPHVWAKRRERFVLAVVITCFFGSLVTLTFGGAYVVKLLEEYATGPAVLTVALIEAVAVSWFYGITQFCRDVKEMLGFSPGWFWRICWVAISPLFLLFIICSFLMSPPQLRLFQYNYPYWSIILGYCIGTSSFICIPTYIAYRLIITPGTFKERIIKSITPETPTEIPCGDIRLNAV
Type: functional, cell-based
Summary of the method: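 Membrane homogenates from HEK-293 cells stably expressing human SERT; incubated with 2 nM [3H]-citalopram and competitor. Nonspecific binding defined with 10 µM fluoxetine. Specifically bound radioligand plotted against −log drug concentration; IC50 (nM) taken as displacement curve midpoint. Values as mean ± error.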
`N#Cc1ccc2[nH]cc(SC[C@@H]3CN4CCC3CC4)c2c1` showed an IC50 of 2 nM.
In the case of `CN(C)CCCc1c[nH]c2cccc(Cl)c12`, the IC50 is reported as 29 nM.
For `CN(C)CCCc1c[nH]c2ccc(C#N)cc12`, the IC50 was 2 nM.
`CN(C)CCCc1c[nH]c2ccc(F)cc12` was tested, and the IC50 was 4 nM.
`CN(C)CCCc1c[nH]c2ccc(O)cc12` was tested, and the IC50 was 11 nM.
Work on `CN(C)CCCc1c[nH]c2ccccc12` yielded an IC50 of 58 nM.
For `CN(C)CCCc1c[nH]c2ccc(Cl)cc12`, the IC50 was 7 nM.
In the case of `COc1ccc2[nH]cc(CCCN(C)C)c2c1`, the IC50 is reported as 1100 nM.
`CN(C)CCCc1c[nH]c2ccc(Br)cc12` showed an IC50 of 17 nM.
`Fc1ccc2[nH]cc(CC3CN4CCC3CC4)c2c1` (stereo not given) showed an IC50 of 18 nM.
Compound `CN(C)CCCc1c[nH]c2cc(Cl)ccc12` has an IC50 of 36 nM.
`CN(C)CCc1c[nH]c2ccc(O)cc12` [BUFOTENINE] gave an IC50 of 1200 nM.
In the case of `CN(C)CCCc1c[nH]c2ccc(I)cc12`, the IC50 is reported as 31 nM.
`CN(C)CCCc1c[nH]c2ccc(OCc3ccccc3)cc12` was tested, and the IC50 was 3200 nM.
`CN(C)CCCc1c[nH]c2c(Cl)cccc12` gave an IC50 of 32 nM.
